Assay results taken from ChEMBL document CHEMBL1141506, “Synthesis and cytotoxic activity of a new series of topoisomerase I inhibitors” (Bioorg Med Chem Lett, 2008).
Activity calls are given as the source filed them. The calls are words filed in the database; no cut-off is given here.

Tests used:
NCI-H460 = test: Cytotoxicity against human NCI-H460 cells after 1 hr; format: functional, cell-based; settings: NCI-H460, 1 h
Summary of the method: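 Cells harvested at 72 h and counted by Coulter counter. IC50 is the concentration giving 50% less growth than untreated control, as mean of three assays.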

[1] = target: T1, DNA topoisomerase 1 (Homo sapiens) (UniProt P11387); test: Effect on stabilization of human recombinant topoisomerase 1-mediated DNA cleavage after 30 mins
T1 sequence (whole entry): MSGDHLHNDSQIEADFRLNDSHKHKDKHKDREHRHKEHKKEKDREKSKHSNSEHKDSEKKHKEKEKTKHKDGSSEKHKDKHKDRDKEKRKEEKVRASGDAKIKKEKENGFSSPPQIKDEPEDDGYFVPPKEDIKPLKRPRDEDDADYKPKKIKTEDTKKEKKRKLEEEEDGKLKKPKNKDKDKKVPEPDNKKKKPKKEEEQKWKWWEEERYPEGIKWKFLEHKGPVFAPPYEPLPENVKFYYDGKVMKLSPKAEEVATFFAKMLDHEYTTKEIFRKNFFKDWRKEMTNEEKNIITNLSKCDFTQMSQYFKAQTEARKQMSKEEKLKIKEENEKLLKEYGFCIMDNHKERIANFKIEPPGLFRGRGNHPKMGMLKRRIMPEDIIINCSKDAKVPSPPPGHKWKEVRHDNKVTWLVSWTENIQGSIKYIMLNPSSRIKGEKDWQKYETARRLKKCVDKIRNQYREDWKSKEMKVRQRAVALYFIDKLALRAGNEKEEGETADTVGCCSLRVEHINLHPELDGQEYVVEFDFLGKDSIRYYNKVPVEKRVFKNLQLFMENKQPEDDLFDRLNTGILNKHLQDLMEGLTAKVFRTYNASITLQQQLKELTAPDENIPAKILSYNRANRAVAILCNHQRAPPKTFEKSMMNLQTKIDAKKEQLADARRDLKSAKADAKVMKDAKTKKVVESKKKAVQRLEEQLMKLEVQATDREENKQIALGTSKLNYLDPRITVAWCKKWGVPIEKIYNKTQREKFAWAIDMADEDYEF
Summary of the method: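 3'-end-labelled 751-bp BamHI–EcoRI SV40 DNA fragment (20,000 cpm/sample) with 640 ng full-length human recombinant topo I. Buffer: 10 mM Tris–HCl pH 7.6, 150 mM KCl, 5 mM MgCl2, 15 µg/ml BSA, 0.1 mM DTT. Drug at 1, 10, 50 µM, 30 min at 37 °C. Stopped with 0.5% SDS/0.3 mg/ml proteinase K, 45 min at 42 °C. Denaturing 8% polyacrylamide gel.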

[2] = target: T1, DNA topoisomerase 1 (Homo sapiens); test: Inhibition of human recombinant topoisomerase 1 assessed as DNA plasmid relaxation after 30 mins
Summary of the method: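 Supercoiled pBR322 DNA (200 ng) with purified topo I in 20 mM Tris–HCl pH 7.6, 150 mM KCl, 5 mM MgCl2, 0.1 mM EDTA, 0.1 mM DTT, 0.5 µg/ml BSA. Compound at 1, 10, 50 µM, 30 min at 37 °C. Stopped with SDS/proteinase K at 42 °C for 45 min. Run on 0.8% agarose, ethidium bromide stained.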

SMILES	IC50 (NCI-H460)	Activity [1]	Activity [2]
COc1cc(OC)c2c(c1)C(=O)c1cc(OC)c3c(=O)cc(C)oc3c1C2=O	> 100 µM	–	–
Cc1cc(=O)c2ccc3c(c2o1)C(=O)c1c(OCCN(C)C)cccc1C3=O	7.15 µM	–	–
O=C1c2cccc(O)c2C(=O)c2c1ccc1c(=O)cc(-c3ccccc3)oc21	7.06 µM	–	–
Cc1cc(=O)c2ccc3c(c2o1)C(=O)c1c(O)ccc([N+](=O)[O-])c1C3=O	9.1 µM	–	–
Cc1oc2c3c(ccc2c(=O)c1Br)C(=O)c1cccc(O)c1C3=O	6.5 µM	–	–
COc1cccc2c1C(=O)c1c(O)cccc1C2=O	> 100 µM	Active	–
Cc1oc2c3c(ccc2c(=O)c1Br)C(=O)c1ccc(Br)c(O)c1C3=O	4.95 µM	–	inactive
COc1cccc2c1C(=O)c1c(ccc3c(=O)cc(C)oc13)C2=O	> 260 µM	–	–
COc1cccc2c1C(=O)c1c(O)ccc([N+](=O)[O-])c1C2=O	160 µM	Active	–
COc1cccc2c1C(=O)c1c(ccc3c(=O)cc(-c4ccccc4)oc13)C2=O	> 100 µM	–	–
CC[C@@]1(O)C(=O)OCc2c1cc1n(c2=O)Cc2cc3c(CN(C)C)c(O)ccc3nc2-1 [TOPOTECAN]	1.18 µM	–	–
Cc1cc(=O)c2c(O)cc3c(c2o1)C(=O)c1c(O)cc(O)cc1C3=O [TOPOPYRONE C]	29.5 µM	–	–
Cc1cc(=O)c2ccc3c(c2o1)C(=O)c1c(O)cccc1C3=O	5.5 µM	Active	inactive
COc1cccc2c1C(=O)c1c(OCCN(C)C)cccc1C2=O	> 100 µM	Active	–
